Experimental data from ChEMBL document CHEMBL1255454, “Systematic approach to optimizing specifically targeted antimicrobial peptides against Streptococcus mutans” (2010).
Converted amounts (≈) assume the structure as drawn. The source made the active and inactive calls. The calls are words filed in the database; no cut-off is given here. Square brackets hold non-standard residues; d marks the D form. Peptide text beside a SMILES is read from it. Aoc = NCCCCCCCC(=O)O

Assays:
[1] = tested on: Pseudomonas aeruginosa; test: Antimicrobial activity against Pseudomonas aeruginosa PAK after 16 to 20 hrs by broth microdilution assay; format: functional
Summary of the method: (§1)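 Broth microdilution. Twofold peptide dilutions were made in 50% BHI–50% sterile water for oral streptococci and in 1× Mueller-Hinton broth for the other bacteria. First round 500 to 0.97 µg/ml; a second round of 64 to 0.5 µg/ml was run in some cases, reporting its mode. Inoculum ~1 × 10^5 CFU/ml, 37°C for 16–20 h. Read A600; MIC taken as complete inhibition or ≥90% turbidity reduction versus peptide-free control.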

[2] = tested on: Streptococcus mutans; test: Antimicrobial activity against Streptococcus mutans UA159 after 16 to 20 hrs by broth microdilution assay; format: functional; summary of the method: as §1
[3] = tested on: Escherichia coli; test: Antimicrobial activity against Escherichia coli W3110 after 16 to 20 hrs by broth microdilution assay; format: functional; summary of the method: as §1
[4] = tested on: Streptococcus sanguinis; test: Antimicrobial activity against Streptococcus sanguinis NY101 after 16 to 20 hrs by broth microdilution assay; format: functional; summary of the method: as §1
[5] = tested on: Staphylococcus aureus; test: Antimicrobial activity against methicillin-resistant Staphylococcus aureus after 16 to 20 hrs by broth microdilution assay; format: functional
Summary of the method: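 MRSA grown aerobically in BHI at 37°C. Broth microdilution: 2-fold peptide dilutions in 1× Mueller-Hinton broth, first round 500 to 0.97 µg/ml; if activity below 62.5 µg/ml, sometimes a second round at 64 to 0.5 µg/ml, reporting the mode. Inoculum ~1 × 10^5 CFU/ml, 37°C for 16-20 h. A600 read. MIC = lowest concentration giving complete inhibition or ≥90% turbidity reduction versus peptide-free control.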

[6] = tested on: Streptococcus sobrinus; test: Antimicrobial activity against Streptococcus sobrinus ATCC 33478 after 16 to 20 hrs by broth microdilution assay; format: functional; summary of the method: as §1
[7] = tested on: Enterococcus faecalis; test: Antimicrobial activity against Enterococcus faecalis after 16 to 20 hrs by broth microdilution assay; format: functional; summary of the method: as §1
[8] = Antimicrobial activity against Streptococcus gordonii Challis DL1 after 16 to 20 hrs by broth microdilution assay; format: functional, Streptococcus gordonii str. Challis; summary of the method: as §1
[9] = tested on: Streptococcus mitis; test: Antimicrobial activity against Streptococcus mitis ATCC 903 after 16 to 20 hrs by broth microdilution assay; format: functional; summary of the method: as §1
[10] = tested on: Streptococcus gordonii str. Challis; test: Antimicrobial activity against Streptococcus gordonii Challis DL1 at 25 ug/ml after 30 mins by time-kill assay; format: functional
Summary of the method: (§2)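 Time-kill. Overnight cultures were diluted in BHI to A600 0.08 and treated with peptide at 25 µg/ml for 30 s to 2 h. Aliquots were diluted 1:50 in BHI, held on ice, plated and counted after 24 h as surviving CFU/ml. Three independent experiments, mean with SD; unpaired Student t test.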

[11] = tested on: Streptococcus sanguinis; test: Antimicrobial activity against Streptococcus sanguinis NY101 at 25 ug/ml after 30 mins by time-kill assay; format: functional, organism-based; summary of the method: as §2
[12] = tested on: Streptococcus mutans; test: Antimicrobial activity against Streptococcus mutans UA159 at 25 ug/ml after 30 mins by time-kill assay; format: functional; summary of the method: as §2
[13] = tested on: Streptococcus mitis; test: Antimicrobial activity against Streptococcus mitis ATCC 903 at 25 ug/ml after 30 mins by time-kill assay; format: functional, organism-based; summary of the method: as §2
[14] = tested on: Streptococcus sanguinis; test: Antimicrobial activity against Streptococcus sanguinis assessed as inhibition of bacterial biofilm formation at 50 uM after 10 mins; format: functional
Summary of the method: (§3)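 Mixed-species biofilms were grown 24 h at 37°C anaerobically in TH with 50% filter-sterilized pooled human saliva and 1% sucrose. Inoculum: S. mutans JM11 at 1 × 10^6 CFU/well plus S. oralis, S. gordonii, S. sanguinis, S. mitis and S. salivarius at 2 × 10^5 CFU/well each. Survivors were plated on TH agar for total streptococci and on TH agar with 800 µg/ml spectinomycin for JM11. Detection limit 100 CFU/ml.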

[15] = tested on: Streptococcus mitis; test: Antimicrobial activity against Streptococcus mitis assessed as inhibition of bacterial biofilm formation at 50 uM after 10 mins; format: functional; summary of the method: as §3
[16] = tested on: Streptococcus mutans; test: Antimicrobial activity against Streptococcus mutans JM11 assessed as inhibition of bacterial biofilm formation at 50 uM after 10 mins; format: functional; summary of the method: as §3
[17] = tested on: Streptococcus oralis; test: Antimicrobial activity against Streptococcus oralis assessed as inhibition of bacterial biofilm formation at 50 uM after 10 mins; format: functional; summary of the method: as §3
[18] = tested on: Streptococcus salivarius; test: Antimicrobial activity against Streptococcus salivarius assessed as inhibition of bacterial biofilm formation at 50 uM after 10 mins; format: functional; summary of the method: as §3
[19] = tested on: Streptococcus mutans; test: Antimicrobial activity against Streptococcus mutans UA159 assessed as inhibition of viability of bacterial biofilm at 25 ug/ml treated for 1 min measured after 4 hrs; format: functional
Summary of the method: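 S. mutans biofilms were seeded from overnight culture diluted 1:50 in TH broth with 0.5% sucrose, centrifuged, and grown 4 h anaerobically at 37°C. They were exposed to peptide in 1× PBS for about 1 min, washed, and given fresh TH broth without sucrose. Recovery was read as A600 after 4 h anaerobic incubation at 37°C. Three experiments; unpaired t test.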

[20] = tested on: Streptococcus gordonii; test: Antimicrobial activity against Streptococcus gordonii assessed as inhibition of bacterial biofilm formation at 50 uM after 10 mins; format: functional; summary of the method: as §3
[21] = tested on: Streptococcus mutans; test: Antimicrobial activity against Streptococcus mutans UA159 assessed as inhibition of bacterial biofilm formation at 25 uM after 3 mins by fluorescence assay; format: functional
Summary of the method: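 S. mutans UA159 overnight culture was diluted 1:5,000 in TH with 1% sucrose and grown as biofilm for 24 h. Biofilms were exposed 3 min at room temperature to 25 µM fluorescein-labelled peptide in HEPES/NaHCO3/NaCl/MgCl2 buffer with 0.1% CTAB, pH 7.4, then washed twice. Green fluorescence images were taken and biofilm-associated green pixels quantified as binding intensity units.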

Row | Compound | MIC [1] [µg/mL] | MIC [2] [µg/mL] | MIC [3] [µg/mL] | MIC [4] [µg/mL] | MIC [5] [µg/mL] | MIC [6] [µg/mL] | MIC [7] [µg/mL] | MIC [8] [µg/mL] | MIC [9] [µg/mL] | inhibition [21] | other results
1 | CC[C@H](C)[C@H](NC(=O)[C@H](Cc1ccccc1)NC(=O)[C@H](Cc1cnc[nH]1)NC(=O)[C@H](CCCCN)NC(=O)[C@@H](NC(=O)[C@H](Cc1ccccc1)NC(=O)[C@@H]1CCCN1C(=O)[C@H](Cc1ccc(O)cc1)NC(=O)[C@@H]1CCCN1C(=O)[C@H](Cc1ccccc1)NC(=O)[C@@H](Cc1cnc[nH]1)NC(=O)[C@@H](CC(C)C)NC(=O)[C@@H](Cc1cnc[nH]1)NC(=O)[C@@H](Cc1ccccc1)NC(=O)[C@@H](Cc1cnc[nH]1)NC(=O)[C@H](N)Cc1ccccc1)[C@@H](C)CC)C(=O)N[C@@H](Cc1cnc[nH]1)C(=O)N[C@@H](CCCNC(=N)N)C(=O)N[C@@H](Cc1ccccc1)C(N)=O | 125 (≈ 48.7 µM) | 32 (≈ 12.5 µM) | 125 (≈ 48.7 µM) | 62.5 (≈ 24.3 µM) | > 500 | 62.5 (≈ 24.3 µM) | 250 (≈ 97.4 µM) | – | – | – | –
2 | CC[C@H](C)[C@H](NC(=O)[C@H](Cc1ccccc1)NC(=O)[C@H](Cc1cnc[nH]1)NC(=O)[C@H](CCCCN)NC(=O)[C@@H](NC(=O)[C@@H](N)Cc1ccccc1)[C@@H](C)CC)C(=O)N[C@@H](Cc1cnc[nH]1)C(=O)N[C@@H](CCCNC(=N)N)C(=O)N[C@@H](Cc1ccccc1)C(=O)NCCCCCCCC(=O)N[C@@H](CCCNC(=N)N)C(=O)N[C@@H](Cc1c[nH]c2ccccc12)C(=O)N[C@@H](CCCNC(=N)N)C(=O)N[C@@H](Cc1c[nH]c2ccccc12)C(=O)N[C@@H](CCCNC(=N)N)C(=O)N[C@@H](Cc1c[nH]c2ccccc12)C(=O)N[C@@H](Cc1ccccc1)C(N)=O (H-FIKHFIHRF[Aoc]RWRWRWF-NH2) | 62.5 (≈ 24.4 µM) | 8 (≈ 3.13 µM) | – | 32 (≈ 12.5 µM) | 32 (≈ 12.5 µM) | – | – | 32 (≈ 12.5 µM) | 16 (≈ 6.25 µM) | – | Activity [10]: Active; Activity [11]: Active; Activity [12]: Active; Activity [13]: Active
3 | N=C(NCCCCCCNC(=N)NC(=N)Nc1ccc(Cl)cc1)NC(=N)Nc1ccc(Cl)cc1 [CHLORHEXIDINE] | – | – | – | – | – | – | – | – | – | – | inhibition at 50 µM [14]: 95%; inhibition at 50 µM [15]: 95%; inhibition at 50 µM ([16]; JM11, 10 min): 95%; inhibition at 50 µM [17]: 95%; inhibition at 50 µM [18]: 95%; inhibition [19]: Active; inhibition at 50 µM [20]: 95%
4 | H-AAKHAAHRA-NH2 | > 500 | > 500 | > 500 | > 500 | > 500 | > 500 | > 500 | > 500 | > 500 | inactive | –
5 | H-FHFHLHFASASAFIKHFIHRF-NH2 | 125 | 16 | 62.5 | 32 | 62.5 | 32 | 62.5 | – | – | – | –
6 | H-FHFHLHFGGGFIKHFIHRF-NH2 | 62.5 | 32 | 62.5 | 62.5 | 125 | 62.5 | 62.5 | – | – | – | –
7 | H-FHFHLHFPSGSPFIKHFIHRF-NH2 | > 500 | 62.5 | 125 | 62.5 | > 500 | 62.5 | 250 | – | – | Active | –
8 | H-FHFHLHFPSPSPFIKHFIHRF-NH2 | 125 | 32 | 62.5 | 125 | > 500 | 125 | 250 | – | – | – | –
9 | H-FHFHLHFSATFIKHFIHRF-NH2 | 125 | 16 | 125 | 62.5 | 125 | 250 | 62.5 | – | – | Active | –
10 | H-FIKHFIHRF-NH2 | > 500 | 125 | > 500 | 125 | > 500 | 125 | > 500 | > 500 | > 500 | Active | –
11 | H-FIKHFIHRFGGGRWRWRWF-NH2 | 62.5 | 8 | – | 32 | 32 | – | – | 32 | 32 | Active | Activity [10]: Active; inhibition [16]: Active; inhibition [19]: Active; Activity [11]: Active; Activity [12]: Active; Activity [13]: Active
12 | H-FIKHFIHRFSATRWRWRWF-NH2 | 62.5 | 8 | – | 32 | 125 | – | – | 32 | 16 | Active | inhibition [14]: inactive; inhibition [15]: inactive; inhibition [16]: Active; inhibition [17]: inactive; inhibition [18]: inactive; inhibition [19]: Active; inhibition [20]: inactive
13 | H-LIKHILHRL-NH2 | > 500 | 125 | > 500 | > 500 | > 500 | > 500 | > 500 | > 500 | > 500 | Active | –
14 | H-LIKHILHRLGGGFHFHLHF-NH2 | 250 | 16 | 250 | 62.5 | 62.5 | 32 | 32 | – | – | – | –
15 | H-RWRWRWF-NH2 | 32 | 4 | – | 32 | 32 | – | – | 32 | 32 | Active | inhibition [14]: inactive; inhibition [15]: inactive; Activity [10]: Active; inhibition [17]: inactive; inhibition [18]: inactive; inhibition [19]: Active; inhibition [20]: inactive; Activity [11]: Active; Activity [12]: Active; Activity [13]: Active
16 | H-WWHSWWSTW-NH2 | > 125 | 125 | 125 | 125 | > 125 | 125 | > 125 | 125 | 125 | Active | –
17 | H-WWKDWWERW-NH2 | > 500 | > 500 | > 500 | > 500 | > 500 | > 500 | > 500 | > 500 | > 500 | Active | –
18 | H-WWQDWWNEW-NH2 | > 500 | > 500 | > 500 | > 500 | > 500 | > 500 | > 500 | > 500 | > 500 | Active | –
19 | H-WWSYWWTQW-NH2 | > 125 | 125 | 125 | 125 | > 125 | 125 | > 125 | 125 | 125 | Active | –
20 | H-WWYNWWQDW-NH2 | > 500 | > 500 | > 500 | > 500 | > 500 | > 500 | > 500 | > 500 | > 500 | – | –
